The source made the active and inactive calls. The rule behind the calls is not given here.
What was measured:
Format in all cases: functional, cell-based
Epithelial cell [1] = assay: (§1) Antiproliferative activity against mouse +SA mammary epithelial cells after 4 days by MTT assay
In short: (§2)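 Highly malignant +SA mouse mammary epithelial cells kept in serum-free medium with 10 ng/mL EGF and 10 µg/mL insulin as mitogens. Seeded at 5 × 10⁴ cells/well, 6 wells/group, and fed medium containing compound at 0.01–1000 µM, compared with vehicle controls. After 4 days of culture, viable cell number was read by MTT colorimetric assay.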

[2] = as §1; conditions: Epithelial cell, 96 h; in short: as §2
Epithelial cell [3] = assay: Antiproliferative activity against mouse +SA mammary epithelial cells at 15 to 40 uM after 4 days by MTT assay; in short: as §2

Row | Structure (SMILES) | Activity (Epithelial cell [1]) | IC50 [2] | Activity (Epithelial cell [3])
1 | C/C1=C\[C@H](OC(=O)NCCCl)C[C@](C)(O)/C=C/[C@H](C(C)C)CC/C(C)=C/CC1 | inactive |  | 
2 | CC(C)=CCC/C(C)=C/CC/C(C)=C/CC[C@]1(C)CCc2cc(O)cc(C)c2O1 [DELTA-TOCOTRIENOL] |  | 7 µM | 
3 | CC(=O)O[C@H]1/C=C(\C)CC/C=C(\C)[C@@H](O)C[C@@H](C(C)C)/C=C/[C@@](C)(O)C1 |  | 20 µM | Active
4 | C/C1=C\[C@H](OC(=O)NCc2ccccc2)C[C@](C)(O)/C=C/[C@H](C(C)C)CC/C(C)=C/CC1 | inactive |  | 
5 | CC(=O)O[C@H]1/C=C(\C)CC[C@H](O)[C@@](C)(SC#N)CC[C@@H](C(C)C)/C=C/[C@@](C)(O)C1 | inactive |  | 
6 | CC(=O)O[C@H]1/C=C(\C)CC[C@@H]2OC(=N)S[C@@]2(C)CC[C@@H](C(C)C)/C=C/[C@@](C)(O)C1 | inactive |  | 
7 | CC(=O)O[C@H]1/C=C(\C)CC/C=C(\C)[C@H](O)C[C@@H](C(C)C)/C=C/[C@@](C)(O)C1 |  | 30 µM | Active
8 | CC(=O)/C=C/C(CC/C(C)=C/CC/C(C)=C/C(C)=O)C(C)C (stereo not given) [SECOCEMBRANOID] |  | 15 µM | Active
9 | CCNC(=O)O[C@H]1/C=C(\C)CC/C=C(\C)CC[C@@H](C(C)C)/C=C/[C@@](C)(O)C1 | inactive |  | 
10 | CC(=O)O[C@H]1/C=C(\C)CC/C=C(\C)CC[C@@H](C(C)C)/C=C/[C@@](C)(O)C1 | Active |  | 
11 | C/C1=C/C(=O)C[C@](C)(O)/C=C/[C@H](C(C)C)CC/C(C)=C/CC1 |  |  | Active
12 | C/C1=C\C(=O)C[C@](C)(O)/C=C/[C@H](C(C)C)CC/C(C)=C/CC1 |  |  | inactive

— ChEMBL document CHEMBL1144722 (J Nat Prod, 2008)
